The values below come from ChEMBL document CHEMBL1151472, “In vitro interactions between tacrolimus and azoles against Candida albicans determined by different methods” (2008).

The structures appear in SMILES notation. Converted amounts (≈) assume the structure as drawn.

What all share (assay type): functional
In experiment [1] the test system is Candida albicans. Description: Antimicrobial activity against azole-resistant Candida albicans isolate CA10 assessed as growth at 64 ug/ml co-treated with 0.002 ug/ml calcineurin signaling inhibitor tacrolimus after 48 hrs by microdilution checkboard technique relative to control. Also on record: scale not given: the % may be the effect or the level left. In a few lines: (§1)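 CA10 in RPMI 1640 with 2% dextrose and 0.165 M MOPS, pH 7.0. Checkerboard used twofold dilutions, with azole alone in row H and the drug-free growth control in well H1. Final inoculum was 2.5 × 10^3 CFU/ml, incubated 35°C for 48 h, with OD read at 492 nm. Growth % = background-subtracted well OD / drug-free well OD. Run in triplicate on different days.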

The subject of experiment [2] is Candida albicans. Briefly: Antimicrobial activity against azole-resistant Candida albicans isolate CA10 assessed as growth at 0.25 ug/ml cotreated with 0.002 ug/ml calcineurin signaling inhibitor Tacrolimus after 48 hrs by microdilution checkboard technique relative to control. Also on record: scale not given: the % may be the effect or the level left. A digest of the protocol:
(§2)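 Checkerboard microdilution in RPMI 1640 (pH 7.0, 2% dextrose, 0.165 M MOPS). Azole dilutions run along columns and FK506 along rows, at 4× final concentration. Final inoculum 2.5 × 10^3 CFU/ml from Sabouraud-subcultured cells. Incubated 35°C for 48 h; OD read at 492 nm. Background from microorganism-free plates subtracted. Growth % = well OD / drug-free well OD. Triplicate on different days, values averaged.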

For experiment [3], the system named is Candida albicans. Description: Antimicrobial activity against azole-resistant Candida albicans isolate CA10 assessed as growth at 1 ug/ml cotreated with 0.002 ug/ml calcineurin signaling inhibitor tacrolimus after 48 hrs by microdilution checkerboard technique relative to control. Also on record: scale not given: the % may be the effect or the level left. A digest of the protocol:
(§3)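 Checkerboard microdilution in MOPS-buffered RPMI 1640 (pH 7.0, 2% dextrose). Final ranges: azole 0.125–128 μg/ml (FLC) or 0.008–8 μg/ml (ITR, VRC), tacrolimus 0.002–0.125 μg/ml; solvent 1% in single-drug wells. Inoculum 2.5 × 10^3 CFU/ml, 35°C, 48 h. Growth % = background-subtracted OD492 of each well / drug-free well. Triplicate on different days.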
(Broth dilution looks for growth in wells or tubes with falling amounts of substance.)

In experiment [4] the test system is Candida albicans. Description: Antimicrobial activity against azole-resistant Candida albicans isolate CA10 assessed as growth at 0.063 ug/ml after 48 hrs by microdilution checkerboard technique relative to control. In a few lines: as §3
Experiment [5] concerns Candida albicans. Description: Antimicrobial activity against azole-resistant Candida albicans isolate CA10 assessed as growth at 0.5 ug/ml after 48 hrs by microdilution checkerboard technique relative to control. A digest of the protocol:
as §3

Experiment [6] deals with Candida albicans. Briefly: Antimicrobial activity against azole-resistant Candida albicans isolate CA10 assessed as growth at 0.25 ug/ml cotreated with 0.125 ug/ml calcineurin signaling inhibitor Tacrolimus after 48 hrs by microdilution checkboard technique relative to control. Also on record: scale not given: the % may be the effect or the level left. In a few lines: as §2

Experiment [7] has as its system Candida albicans. Description: Antimicrobial activity against azole-resistant Candida albicans isolate CA10 assessed as growth at 0.25 ug/ml cotreated with 0.016 ug/ml calcineurin signaling inhibitor Tacrolimus after 48 hrs by microdilution checkboard technique relative to control. Also on record: scale not given: the % may be the effect or the level left. A digest of the protocol:
as §2

In experiment [8] the test system is Candida albicans. Briefly: Antimicrobial activity against azole-resistant Candida albicans isolate CA10 assessed as growth at 1 ug/ml co-treated with 0.125 ug/ml calcineurin signaling inhibitor tacrolimus after 48 hrs by microdilution checkboard technique relative to control. Also on record: scale not given: the % may be the effect or the level left. In a few lines:
as §3

The subject of experiment [9] is Candida albicans. Description: Antimicrobial activity against azole-resistant Candida albicans isolate CA10 assessed as growth at 4 ug/ml cotreated with 0.002 ug/ml calcineurin signaling inhibitor tacrolimus after 48 hrs by microdilution checkerboard technique relative to control. Also on record: scale not given: the % may be the effect or the level left. In a few lines:
as §1

In experiment [10] the test system is Candida albicans. Briefly: Antimicrobial activity against azole-resistant Candida albicans isolate CA135 after 48 hrs by broth microdilution method. The following applies: isolate CA135, 48 h. A digest of the protocol:
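CLSI M27-A2 broth microdilution was run in RPMI 1640 (pH 7.0, 2% dextrose, 0.165 M MOPS). Inoculum was 2.5 × 10^3 CFU/ml, incubated 35°C for 48 h without shaking. Plates were read visually (0–5 scale) and at OD 492 nm. MIC80 = lowest concentration giving an 80% absorbance decrease vs drug-free control. Triplicate.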

Experiment [11] concerns Candida albicans. Briefly: Antimicrobial activity against azole-resistant Candida albicans isolate CA10 assessed as growth at 0.125 ug/ml cotreated with 0.063 ug/ml calcineurin signaling inhibitor Tacrolimus after 48 hrs by microdilution checkboard technique relative to control. Also on record: scale not given: the % may be the effect or the level left. A digest of the protocol: as §3

In experiment [12] the test system is Candida albicans. Description: Antimicrobial activity against azole-resistant Candida albicans isolate CA10 assessed as growth at 0.008 ug/ml after 48 hrs by microdilution checkerboard technique relative to control. In a few lines:
as §3

Experiment [13] has as its system Candida albicans. Briefly: Antimicrobial activity against azole-resistant Candida albicans isolate CA10 assessed as growth at 128 ug/ml co-treated with 0.063 ug/ml calcineurin signaling inhibitor tacrolimus after 48 hrs by microdilution checkboard technique relative to control. Also on record: scale not given: the % may be the effect or the level left. A digest of the protocol: as §3

The subject of experiment [14] is Candida albicans. Description: Antimicrobial activity against azole-resistant Candida albicans isolate CA10 assessed as growth at 0.5 ug/ml co-treated with 0.016 ug/ml calcineurin signaling inhibitor tacrolimus after 48 hrs by microdilution checkboard technique relative to control. Also on record: scale not given: the % may be the effect or the level left. A digest of the protocol:
as §3

Experiment [15] deals with Candida albicans. Briefly: Antimicrobial activity against azole-resistant Candida albicans isolate CA10 assessed as growth at 2 ug/ml cotreated with 0.016 ug/ml calcineurin signaling inhibitor Tacrolimus after 48 hrs by microdilution checkboard technique relative to control. Also on record: scale not given: the % may be the effect or the level left. A digest of the protocol: as §3

Experiment [16] relates to Candida albicans. Briefly: Antimicrobial activity against azole-resistant Candida albicans isolate CA10 assessed as growth at 0.5 ug/ml cotreated with 0.004 ug/ml calcineurin signaling inhibitor tacrolimus after 48 hrs by microdilution checkerboard technique relative to control. Also on record: scale not given: the % may be the effect or the level left. A digest of the protocol:
as §3

Experiment [17] deals with Candida albicans. Briefly: Antimicrobial activity against azole-resistant Candida albicans isolate CA10 assessed as growth at 0.25 ug/ml cotreated with 0.004 ug/ml calcineurin signaling inhibitor Tacrolimus after 48 hrs by microdilution checkboard technique relative to control. Also on record: scale not given: the % may be the effect or the level left. A digest of the protocol: as §2

Experiment [18] relates to Candida albicans. Briefly: Antimicrobial activity against azole-resistant Candida albicans isolate CA10 assessed as growth at 0.125 ug/ml cotreated with 0.125 ug/ml calcineurin signaling inhibitor Tacrolimus after 48 hrs by microdilution checkboard technique relative to control. Also on record: scale not given: the % may be the effect or the level left. A digest of the protocol:
as §3

Experiment [19] concerns Candida albicans. Description: Antimicrobial activity against azole-resistant Candida albicans isolate CA10 assessed as growth at 2 ug/ml cotreated with 0.063 ug/ml calcineurin signaling inhibitor tacrolimus after 48 hrs by microdilution checkerboard technique relative to control. Also on record: scale not given: the % may be the effect or the level left. In a few lines:
as §3

In experiment [20] the test system is Candida albicans. Briefly: Antimicrobial activity against azole-resistant Candida albicans isolate CA10 assessed as growth at 0.002 ug/ml after 48 hrs by microdilution checkerboard technique relative to control. In a few lines: as §3
For experiment [21], the system named is Candida albicans. Briefly: Antimicrobial activity against azole-resistant Candida albicans isolate CA10 assessed as growth at 16 ug/ml cotreated with 0.063 ug/ml calcineurin signaling inhibitor tacrolimus after 48 hrs by microdilution checkerboard technique relative to control. Also on record: scale not given: the % may be the effect or the level left. In a few lines: as §3

The test system of experiment [22] is Candida albicans. Description: Antimicrobial activity against azole-resistant Candida albicans isolate CA10 co-treated with calcineurin signaling inhibitor tacrolimus after 48 hrs by microdilution checkerboard technique. Particulars: isolate CA10, 48 h. In a few lines: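 Checkerboard microdilution in MOPS-buffered RPMI 1640 (pH 7.0, 2% dextrose) with 2.5 × 10^3 CFU/ml for 48 h at 35°C. Final FK506 was 0.002–0.125 μg/ml. Azole finals were FLC 0.125–128 μg/ml, and ITR and VRC 0.008–8 μg/ml. MIC80 is an 80% OD492 decrease vs drug-free control. Interaction was scored by FICI (synergy ≤0.5, antagonism >4) and by ΔE from triplicates.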

For the compound `OC(Cn1cncn1)(Cn1cncn1)c1ccc(F)cc1F` [FLUCONAZOLE], the Activity in experiment [1] is given as 28%; in experiment [2], 61%; in [3], 50%; in [4], 93%; in [5] it was 53%; in experiment [6], 7%. In addition, the Activity in experiment [7] worked out at 23%; in experiment [8], 3%; in experiment [9], 44%; in experiment [11], 27%; in [12], 96%; in experiment [13], 5%. Besides, the Activity in [14] worked out at 21%; in experiment [15] it was 20%; in experiment [16] it was 38%; in experiment [17] it was 42%; in experiment [18], 25%; in experiment [19] it was 13%. The Activity in [20] is recorded as 97%; in experiment [21], 7%. Besides, the figures for the MIC in [10] and in experiment [22] were 64 µg/mL (≈ 209 µM) and 0.25 µg/mL, respectively.

One may read the MIC as the smallest concentration in the dilution series that meets the test's criterion for growth inhibition.
